Test results from the EternaBench riboswitch data.

Test system: MS2 coat protein
Assay: apparent Kd, MS2 coat protein; higher = weaker binding; RNA-MaP array; FMN 200 µM where present
How it was run: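 Green signal was scaled to red-channel RNA signal and control-cluster median Fmax, and the apparent Kd was taken as the median of filtered per-cluster binding-curve fits. The binding series used SNAP-549-labelled MS2 coat protein from 0.7 or 1.5 nM, doubling to 3 µM, on designs transcribed by stalled E. coli RNA polymerase on Illumina sequencing-chip clusters. Each series ran without and then with constant ligand in 100 mM Tris-HCl pH 7.5, 80 mM KCl, 4 mM MgCl2, BSA, DTT, yeast tRNA and Tween-20.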

[1] = designed as: ON switch for flavin mononucleotide, no ligand
[2] = ligand present: flavin mononucleotide, designed as: ON switch for flavin mononucleotide
[3] = designed as: OFF switch for flavin mononucleotide, no ligand
[4] = ligand present: flavin mononucleotide, designed as: OFF switch for flavin mononucleotide

| Sequence | apparent Kd [1] [nM] | apparent Kd [2] [nM] | apparent Kd [3] [nM] | apparent Kd [4] [nM] |
| --- | --- | --- | --- | --- |
| GUUGCUUUCCGAGGAUAUUCCGGGCGUGGCUAUACAUGAGGAUCACCCAUGUGGCGGCCGCCUAGGGAGAAGGCGGGCUGCUUC | 15.9 | 15.7 | – | – |
| UGGUACAUGGGAGGAUAUGGGUUGAUAACAUGAGGAUCACCCAUGUUAAAUAUGCCUAGUGGCAACUAGAAGGCCCAUGUACCU | 317 | 51 | – | – |
| UAUAUUUUUAUAGGAUAUGGAUAUGAUGCAUAUCCAGAAGGGUGAAUAUAAUAUUUUCUGUACAUGAGGAUCACCCAUGUUUAU | 235 | 72.2 | – | – |
| AAGUCACAUGAGGAUCACCCAUGUCGUAAACGAUGAGGAUAUAGGAAGAAAAAAAAAAAACUAGAAGGUAUUACAA | 59.8 | 55.9 | – | – |
| AUUAAGUGAGGAUAUACAAGAUCGCUUACCGCCAAAGGCGGACAUGAGGAUCACCCAUGUAGAAGGCACAAAUU | – | – | 45.7 | 270 |
| UUUCCGCGAGGAUAUACGGGCUGUGCUUUUCAUUUCUUACAACAUGAGGAUCACCCAUGUAGAAGGUGCUUCUU | – | – | 208 | 196 |
| GCUUGAGCUGUGAGGAUAUGAGUUCGGAAAUGAGCUUAGAAGGCACAUGAGGAUCACCCAUGUAAGGUUCGAGU | – | – | 38 | 17.7 |
| GCAGACGUAGUGAGGAUAUGCUCUACCUCGGUAGAGCAGAAGGCACAUGAGGAUCACCCAUGUGAUUUCUCUGC | – | – | 37.2 | 421 |
| AACAAUCUAUCUGAGGAUAUCAUGAAAAAAACAUGAGGAUCACCCAUGUGCAGGAAAACUGCAUAUGAGAAGGCAGAUAGAUUGC | 590 | 26.8 | – | – |
| GCAUACAUUCGAGGAUAUCGGUGAACAAAUUAACGAGAAGGCGAUAGAAUGUUUAAUCUUAUAAACAUGAGGAUCACCCAUGUA | 35.2 | 25.2 | – | – |
| CCAUGCGGAUGAGGAUAUUCAUUCAUGAGGAUAGAAGAAGGCGUACAUGAGGAUCACCCAUGUAUACACAUGAGGAUCCCUUAC | – | – | 385 | 372 |
| AGGCUUGCCACAGGAUAUGCUGACAUGAGAGAAGCAGAAGGGUGGUCGACGUUUUGGCGACAUGAGGAUCACCCAUGUUAGCGU | 178 | 28.3 | – | – |
| GGUCGUCAAAUUAACAUGAGGAUCACCCAUGUGAAAACACAUGAGGAUAUGCAUCCUAAUUGGAUGCAGAAGGCAUGGACGACC | 16.5 | 6.21 | – | – |
| UAGAAGUCAGGAUAUGCUGCUCGUCACUUGCGUGAUGAGUAGCAGAAGGGACAUGAGGAUCACCCAUGUAAAGU | – | – | 52.5 | 91 |
| AUUACAUGAGGAUCACCCAUGUACGGCACGUUUCAAAACACUGAGGAUAUACGAUAUGUAGGAACGUAGAAGGCAGUGGGUGCA | 99.7 | 34 | – | – |
| UUGGACGUCGUAGGAUAUGUAGGAUACUCCUACAUGAGGAUCACCCAUGUUGACAUGGAAGAAGGACAGAAGGACGAUGUCCAU | 753 | 50.5 | – | – |
| GUAUCUUAUGUGAGGAUAUAUUAUGUCUUGGUGUAGUAGAAGGCACAUGAGGAUCACCCAUGUCCUAUUGGUCU | – | – | 40.9 | 116 |
| GUUGAGCGUGCUACGCAAAAUAACGCAGAAGGCCAACAUGAGGAUCACCCAUGUAAACGAAAGAUGGAGGAUAUGCGGUUUGGC | 50.4 | 6.81 | – | – |
| UGAAAUCAUGUAGGAUAUGCAUGGCGAAGCUACGCAGAAGGACAUGAGGAUCACCCAUGUUAUAGCUACCCGUUACGGUGGCAA | – | – | 135 | 155 |
| GCCUGCUGGCGAGGAUAUUCUGUGAGGUUCCGGCUCGUGUCUGUUACAUGAGGAUCACCCAUGUGGGAGAAGGUGUCUGUGGCC | – | – | 6.15 | 6.13 |
| AUUCCUCCUGUGAGGAUAUGCGUUUCGCACUCGUCGCAGAAGGCACAUGAGGAUCACCCAUGUGAGUUACCAAA | – | – | 14.8 | 20 |
| UUGCGGUAGGAGAAGGACAGAGGCUUCAUUACAUACAUGAGGAUCACCCAUGUAGGAUAUCCUACCUAACGCGGACUCCUCCUG | – | – | 10.7 | 20.1 |
| AAUAAGGUCACAGGAUAUACUACAUCCAAUGCGGUAGAAGGGUGACACUUACUGUGCAGACAUGAGGAUCACCCAUGUAACCAC | 53 | 10.4 | – | – |
| GUCAGCUCGUGAGGAUAUACAACACUGCUUCGGCAGUGUAUUAAGAACACAUGAGGAUCACCCAUGUAGAAGGCACGAGCUGAU | – | – | 4.92 | 6.08 |
| UUGUUAAAUGAAGGAUAUACUUAACAUGAGGAUCACCCAUGUGGUGUUGUGAGUGAGUGAGUUUAGUAGAAGGUCAAUUCUUUU | – | – | 229 | 232 |
| AACCCUUGAGGAUAUUAAACAAAUCACAUGAGGAUCACCCAUGUGCAUACCUCGUGGCUUUGAGAAGGCAGUCGGG | – | – | 34.9 | 39.2 |
| AUGCCUUAUGUAGGAUAUGCAUAGAGUUGCUAUGCAGAAGGACAUGAGGAUCACCCAUGUAUGUAUACCUUACAAAUCUAGCAU | – | – | 38.6 | 230 |
| AAGAUGCGGGUAGGAUAUGGAAAUUAAUAAAGACCAGAAGGACUGGUCACACAACAUGAGGAUCACCCAUGUGUGUGUUGUGAA | – | – | 11.9 | 10.4 |

| Sequence | apparent Kd [1] [nM] | apparent Kd [2] [nM] | apparent Kd [3] [nM] | apparent Kd [4] [nM] |
| --- | --- | --- | --- | --- |
| GGUACUCAAAGAGUACCAAUAUGAACAUGAGGAUCACCCAUGUAGGAUAUGCUACUCAAAGAGUAGCAGAAGGACAUGUGUCUA | – | – | 16.7 | 75.5 |
| GGACAUGUCGUCUACAUGAGGAUCACCCAUGUCGAUAGACAUGAGGAUAUCGAUAAGAAUUGUAUCGAGAAGGCAUGCAGGUCC | 19.8 | 21.6 | – | – |
| UGGACCGAGCUGUCGGUUGACUCGAAGGAUAUGACAUGAGGAUCACCCAUGUGGGAUCUAAAUUGUCAGAAGGUUGGUUCUGGG | – | – | 641 | 276 |
| GGCGACCUAGGAUAUACAUGAGGAUCACCCAUGUUUAUCUAAUAGAUGAAGACGGGUUGUAGAAGGAGGAAAAU | – | – | 15.6 | 19.4 |
| AUGCCUUAUGUAGGAUAUGCAUAGCGUUGCUAUGCAGAAGGACAUGAGGAUCACCCAUGUAUGUAUUCCAUACAUAUCUGGCAU | – | – | 26.8 | 343 |
| UGAUACUAAGAGAAGGUUCAAACUACAUAUUACAUACAUGAGGAUCACCCAUGUUGGUGAAUAAGAAAGGAUAUUUUACUAUAU | – | – | 25.7 | 21.6 |
| CCGUAGUACUGGGAUCCGGGCCUACAUGAGGAUCACCCAUGUCAGGAUAUACGCGAGAUAAAUACGUAGAAGGGACACAGAUGA | – | – | 19.7 | 33.1 |
| AAUAAACUCACAGGAUAUAGCAUAGGUCGCGUGUACUUACAGGCGACUAUGCUAGAAGGGUGACCACAUGAGGAUCACCCAUGU | 887 | 188 | – | – |
| UUCAUGUGAGGAUAUCAGUAGUAAAAAAAUAAAAUUACUACUGAGAAGGCACAUGAGGAUCACCCAUGUCCUUC | – | – | 62.5 | 40.8 |
| AAACAUGUCCGAGGAUAUCUGGAAACAUUUUCAAGAGAAGGCGGACAUGAGGAUCACCCAUGUCUCUCCUCAUCCACUACAAAU | – | – | 9.59 | 60.6 |
| GUACGUGGACAGAAGGCGACAUGAGGAUCACCCAUGUUGGCUCGGGUAUGACCAAUCCGCAUGAUCGAGGAUAUGUCUGCGGGC | – | – | 199 | 14.8 |
| UGUGAGUUGAUGUUAGAUAGGAGUACAUGAGGAUCACCCAUGUAGGAUAUUCAAAGACGAAGAUAGAAGAAGGACAUAGGUUUC | – | – | 21.4 | 18.1 |
| GUCGGAAACGACAAUGAUAGGACUGAGGAUAUACAUAAGUAAGUCCUUACAUGAGGAUCACCCAUGUAGAAGGCAGUCCUAUCU | – | – | 43.9 | 502 |
| GUCGGAAACGACAAAAGUAUGGAUCCAGAAGGCAUGAUACAUGAGGAUCACCCAUGUCUAAGACAUGAGGAUAUGGAUCCAUAC | 13.7 | 4.77 | – | – |
| AGAGAAUACUCAGGAUAUCUUAAUAGAAAGAGUAGAGAAGGGAGACAUGAGGAUCACCCAUGUGAAGUCUUGAGACUACAUGGU | – | – | 367 | 470 |
| GCGUAUUAGGUGUAGCUAGACAUUCAAGAAGGGUGAAGAACAUGAGGAUCACCCAUGUAGUUGUUACAGGAUAUUGAUUUACGC | 785 | 260 | – | – |
| ACACAUGAGGAUCACCCAUGUAGCUGACGUCUGCGCCAGCCACAGGAUAUACGGCAACACAAACCGUAGAAGGGUGAUAAACAC | 114 | 23 | – | – |
| CCAUAAAAGAUCCAAUUUUACAACAUGAGGAUCACCCAUGUGCAGGAUAUCGUGAAAGUAAAAUACGAGAAGGGCAAGAACUGC | – | – | 265 | 246 |
| AUGGAUAUCACAGGAUAUGCUAAGGAUACCUUAGCAGAAGGGUGAUCCAUCCUAUGGCUGCACAUGAGGAUCACCCAUGUGUCC | 124 | 11.8 | – | – |
| GGUGGUGUCCGAGGAUAUCGUUAGGCGUUGUUGCGAGAAGGCGGACAUGAGGAUCACCCAUGUUUGAUGAAAGAGGAGGUUGUG | – | – | 98.5 | 123 |
| AAUUGACACGUAGGAUAUCGCUCUUAAUUAACACGAGAAGGACGUACAUGAGGAUCACCCAUGUUAAAUGGUGUAGAUUAGUUG | – | – | 219 | 599 |
| GUGCAUUCGUAGAAGGGUGACAUGAGGAUCACCCAUGUGCGCUGGGCUCGGGAGGCAUCAGCGCCACAGGAUAUACGAAGCACC | 66.8 | 48.6 | – | – |
| AGAUGACAAAGUCAUCUCUGACAGACAUGAGGAUCACCCAUGUAGGAUAUGCUACUCAAAGAGUAGCAGAAGGACAUGUGUCUU | – | – | 32.3 | 183 |
| UAAAUACAUGAGGAUCACCCAUGUGAGGAUAUCCGAUGAUUCGGAGAAAUGACCCGUUGGAGAAGGCAUAGGGC | – | – | 30.8 | 22.7 |
| UAGAAGUCAGGAUAUCCAGCUCGUCACUUGCGUGAUGAGUUGGAGAAGGGACAUGAGGAUCACCCAUGUAAAGU | – | – | 56.3 | 58.3 |
| GCAAAGCCUGACAUGAGGAUCACCCAUGUUAGAUUGUUAUGUCAGGAUAUUGUCUAGACCCUAGACAAGAAGGGAUGCUUUGCA | 472 | 29.1 | – | – |
| GAGAAGUCAGGAUAUGCAUGGCGGGACUUGCGUCGUGGCGUGCAGAAGGGACAUGAGGAUCACCCAUGUAAAGG | – | – | 143 | 265 |
